Results reported in ChEMBL document CHEMBL1142735, “Discovery of a new series of centrally active tricyclic isoxazoles combining serotonin (5-HT) reuptake inhibition with alpha2-adrenoceptor blocking activity” (J Med Chem, 2005).

Assays:
[1] = molecular target: Sodium-dependent serotonin transporter (Homo sapiens, UniProt P31645); experiment: Binding affinity for serotonin transporter
Outline: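 Human platelet membranes (50 µg protein) in 50 mM Tris-HCl pH 7.4 with 120 mM NaCl and 5 mM KCl. Competition against [3H]paroxetine (0.5 nM), 60 min at 25 °C. Nonspecific binding defined with imipramine (1 µM). Filtration over 0.1% PEI-presoaked GF/B, washed with incubation buffer. Sigmoidal fit of specific binding; Ki via Cheng-Prusoff.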

[2] = molecular target: T1, Alpha-2C adrenergic receptor (Homo sapiens, UniProt P18825); experiment: Binding affinity for alpha-2C adrenergic receptor
T1 sequence (P18825 whole entry): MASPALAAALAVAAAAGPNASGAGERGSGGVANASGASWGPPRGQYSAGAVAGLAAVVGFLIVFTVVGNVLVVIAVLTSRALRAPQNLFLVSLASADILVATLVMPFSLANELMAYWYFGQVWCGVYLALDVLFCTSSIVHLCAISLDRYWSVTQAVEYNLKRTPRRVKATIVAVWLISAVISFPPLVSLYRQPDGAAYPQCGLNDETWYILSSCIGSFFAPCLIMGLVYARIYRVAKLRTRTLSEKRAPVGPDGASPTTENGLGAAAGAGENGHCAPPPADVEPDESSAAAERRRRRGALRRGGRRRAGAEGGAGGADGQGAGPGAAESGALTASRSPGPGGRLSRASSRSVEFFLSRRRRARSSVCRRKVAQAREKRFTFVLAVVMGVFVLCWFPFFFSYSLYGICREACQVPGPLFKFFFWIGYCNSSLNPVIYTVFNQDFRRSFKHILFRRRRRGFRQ
Outline: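 Human alpha2C receptor stably expressed in CHO cell membranes (5-10 µg protein) in 25 mM glycylglycine, pH 7.6. Competition against [3H]rauwolscine (1 nM), 30 min at 25 °C. Nonspecific binding defined with spiroxatrine (1 µM). Rapid filtration over GF/B, washed with ice-cold 50 mM Tris-HCl pH 8.0, scintillation counting. Sigmoidal curves fitted; Ki by Cheng-Prusoff.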

Sequence of Sodium-dependent serotonin transporter (P31645 whole entry): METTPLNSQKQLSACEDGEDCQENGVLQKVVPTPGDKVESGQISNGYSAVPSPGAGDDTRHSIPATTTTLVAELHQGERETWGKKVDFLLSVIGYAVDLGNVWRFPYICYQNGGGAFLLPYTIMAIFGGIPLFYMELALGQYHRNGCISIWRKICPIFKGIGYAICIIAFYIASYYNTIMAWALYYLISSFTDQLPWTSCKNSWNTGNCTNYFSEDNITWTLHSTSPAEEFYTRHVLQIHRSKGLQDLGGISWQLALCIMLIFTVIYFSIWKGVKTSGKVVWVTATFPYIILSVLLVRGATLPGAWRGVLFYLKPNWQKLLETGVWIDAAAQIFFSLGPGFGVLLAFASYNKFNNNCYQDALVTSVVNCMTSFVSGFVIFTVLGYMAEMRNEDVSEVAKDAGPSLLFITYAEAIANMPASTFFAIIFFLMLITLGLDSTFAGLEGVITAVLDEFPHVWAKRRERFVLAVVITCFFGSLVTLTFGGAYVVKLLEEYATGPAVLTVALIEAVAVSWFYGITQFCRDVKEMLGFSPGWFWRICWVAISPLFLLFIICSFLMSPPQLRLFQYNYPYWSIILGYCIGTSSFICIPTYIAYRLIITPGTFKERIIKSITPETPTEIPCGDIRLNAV

| SMILES | Ki [1] | Ki [2] |
| --- | --- | --- |
| COCC(=O)Oc1ccc2c(c1)OC[C@@H]1C2=NO[C@H]1CN1CCN(C/C(C)=C/c2ccccc2)CC1 | 5.7 nM | 0.2 nM |
| C/C(=C\c1ccccc1)CN1CCN(C[C@@H]2ON=C3c4ccc(OC(=O)C5CC5)cc4OC[C@H]32)CC1 | 26 nM | 0.3 nM |
| COc1ccc2c(c1)OC[C@@H]1C2=NO[C@H]1CN1CCN(C/C(C)=C/c2ccccc2)CC1 |  | 0.2 nM |
| CC(=O)Oc1ccc2c(c1)OC[C@@H]1C2=NO[C@H]1CN1CCN(C/C(C)=C/c2ccccc2)CC1 | 7.7 nM | 0.2 nM |
| C/C(=C\c1ccccc1)CN1CCN(C[C@@H]2ON=C3c4ccc(OCCN(C)C)cc4OC[C@H]32)CC1 | 3.5 nM |  |
| C/C(=C\c1ccccc1)CN1CCN(C[C@@H]2ON=C3c4ccc(OC(=O)C(C)(C)C)cc4OC[C@H]32)CC1 | 12 nM | 1.6 nM |
| CCOCCOCCOc1ccc2c(c1)OC[C@@H]1C2=NO[C@H]1CN1CCN(C/C(C)=C/c2ccccc2)CC1 | 17 nM | 0.2 nM |
| C=CC(=O)Oc1ccc2c(c1)OC[C@@H]1C2=NO[C@H]1CN1CCN(C/C(C)=C/c2ccccc2)CC1 | 41 nM | 0.5 nM |
| C/C(=C\c1ccccc1)CN1CCN(C[C@@H]2ON=C3c4ccc(O)cc4OC[C@H]32)CC1 | 3.6 nM |  |
| COc1cc2c(cc1OC)C1=NO[C@@H](CN3CCN(CCOc4ccc(F)cc4)CC3)[C@@H]1CN2 | 154 nM | 1.6 nM |
| CN1C[C@@H]2C(=NO[C@H]2CN2CCN(C/C=C/c3ccccc3)CC2)c2ccccc21 | 16 nM | 4.5 nM |
| COc1ccc2c(c1)C=C[C@@H]1C2=NO[C@H]1CN1CCN(Cc2ccc3ccccc3c2)CC1 | 1.4 nM | 6.3 nM |
| CCNC(=O)N1C[C@@H]2C(=NO[C@H]2CN2CCN(C/C=C/c3ccccc3)CC2)c2ccccc21 | 23 nM | 2.7 nM |
| COc1cc2c(cc1OC)C1=NO[C@@H](CN3CCN(Cc4ccc(Cl)cc4)CC3)[C@@H]1CN2 | 151 nM | 23 nM |
| CCOC(=O)N1C[C@@H]2C(=NO[C@H]2CN2CCN(C/C=C/c3ccccc3)CC2)c2ccccc21 | 2.6 nM | 9.8 nM |
| COc1cc2c(cc1OC)C1=NO[C@@H](CN3CCN(Cc4ccc5ccccc5c4)CC3)[C@@H]1CN2 | 1.5 nM | 12 nM |
| COc1cc2c(cc1OC)N(C)C[C@@H]1C2=NO[C@H]1CN1CCN(CCCC(C)=Cc2ccccc2)CC1 | 104 nM | 4 nM |
| C(=C\c1ccccc1)/CN1CCN(C[C@@H]2ON=C3c4ccccc4OC[C@H]32)CC1 |  | 1.7 nM |
| C1=C[C@@H]2C(=NO[C@H]2CN2CCN(C/C=C/c3ccccc3)CC2)c2ccccc21 | 106 nM | 112 nM |
| COc1cc2c(cc1OC)C1=NO[C@@H](CN3CCN(Cc4ccc5ncccc5c4)CC3)[C@@H]1CN2 | 22 nM | > 1000 nM |
| C(=C\c1ccccc1)/CN1CCN(C[C@@H]2ON=C3c4ccccc4NC[C@H]32)CC1 | 84 nM | 15 nM |
| COc1ccc2c(c1)C=C[C@@H]1C2=NO[C@H]1CN1CCN(C/C=C/c2ccccc2)CC1 | 7.3 nM | 3.9 nM |
| COc1cc2c(cc1OC)C1=NO[C@@H](CN3CCN(C/C=C/c4ccccc4)CC3)[C@@H]1CN2 | 9.7 nM | 5.4 nM |
| c1ccc2c(c1)NC[C@@H]1C2=NO[C@H]1CN1CCN(Cc2ccc3ccccc3c2)CC1 | 0.5 nM | 9.6 nM |
| COc1cc2c(cc1OC)C1=NO[C@@H](CN3CCN(C/C(C)=C/c4ccccc4)CC3)[C@@H]1CN2 | 8.9 nM | 0.1 nM |
| C/C(=C\c1ccccc1)CN1CCN(C[C@@H]2ON=C3c4ccc(OC5CCCC5)cc4OC[C@H]32)CC1 | 56 nM | 0.5 nM |
| C/C(=C\c1ccccc1)CN1CCN(C[C@@H]2ON=C3c4ccc(OC(=O)c5ccncc5)cc4OC[C@H]32)CC1 | 13 nM | 0.5 nM |
| CC(=O)N1C[C@@H]2C(=NO[C@H]2CN2CCN(CCC/C=C/c3ccccc3)CC2)c2ccccc21 | 61 nM | 11 nM |
| COCCOc1ccc2c(c1)OC[C@@H]1C2=NO[C@H]1CN1CCN(C/C(C)=C/c2ccccc2)CC1 | 4.5 nM | 0.03 nM |
